Results taken from ChEMBL document CHEMBL1145938, “Synthesis and structure-activity relationship of aminobenzophenones. A novel class of p38 MAP kinase inhibitors with high antiinflammatory activity” (J Med Chem, 2003).

Tests used:
[1] = target: Mitogen-activated protein kinase 14 (Homo sapiens, UniProt Q16539); test: In vitro inhibitory activity determined against human mitogen-activated protein kinase p38 alpha
MAP kinase p38 [2] = target: T1, MAP kinase p38 (Homo sapiens, UniProt O15264+Q15759+Q16539+P53778); test: In vitro inhibition of TNF-alpha release from LPS stimulated human peripheral blood mononuclear cells.; format: functional
In short: (§1)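 Human PBMC from buffy coats (Lymphoprep), 5×10^5 cells/mL in RPMI1640 with 2% FCS, glutamine, penicillin/streptomycin; 30 min preincubation with compound, then LPS stimulation, 18 h at 37 °C, 5% CO2.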

MAP kinase p38 [3] = target: T1, MAP kinase p38; test: In vitro inhibition of IL1-beta release from LPS stimulated human peripheral blood mononuclear cells.; format: functional; in short: as §1

Chain of Mitogen-activated protein kinase 14 (Q16539 whole entry): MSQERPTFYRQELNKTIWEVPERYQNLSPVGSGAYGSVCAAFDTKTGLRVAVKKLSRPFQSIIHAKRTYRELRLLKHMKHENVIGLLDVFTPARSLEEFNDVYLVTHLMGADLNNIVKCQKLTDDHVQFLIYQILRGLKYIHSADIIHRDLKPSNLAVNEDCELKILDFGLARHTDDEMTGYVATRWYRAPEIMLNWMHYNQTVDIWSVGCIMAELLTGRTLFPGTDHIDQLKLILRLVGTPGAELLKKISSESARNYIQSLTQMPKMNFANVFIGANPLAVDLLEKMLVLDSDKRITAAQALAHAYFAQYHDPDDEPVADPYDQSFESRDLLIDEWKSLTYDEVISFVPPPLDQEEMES

Structure (SMILES) | IC50 [1] | IC50 (MAP kinase p38 [2]) | IC50 (MAP kinase p38 [3])
Cc1ccccc1C(=O)c1ccc(Nc2ccccc2)cc1Cl | 7 nM | 24 nM | 119 nM
Nc1ccccc1Nc1ccc(C(=O)c2ccccc2-c2ccccc2)cc1 | 811 nM | 444 nM | 483 nM
Cc1ccccc1Cc1ccc(Nc2ccc(F)cc2N)cc1Cl | > 100000 nM | > 10000 nM | > 10000 nM
CCOC(=O)Nc1ccccc1Nc1ccc(C(=O)c2ccccc2C)c(Cl)c1 | 42 nM | 6 nM | 16 nM
O=C(c1ccccc1)c1ccc(Nc2ccccc2)cc1 | 193 nM | 1349 nM | 175 nM
Nc1ccccc1Nc1ccc(C(=O)c2ccccc2)cc1 | 145 nM | 159 nM | 226 nM
CC(=O)Nc1ccccc1Nc1ccc(C(=O)c2ccccc2C)c(Cl)c1 | 63 nM | 10 nM | 21 nM
Cc1ccccc1C(=O)c1ccc(Nc2ccccc2[N+](=O)[O-])cc1Cl | 437 nM | 382 nM | 427 nM
CCNC(=O)Nc1ccccc1Nc1ccc(C(=O)c2ccccc2C)c(Cl)c1 | 21 nM | 3 nM | 9 nM

The remaining lines, values ahead:

IC50 [1] | IC50 (MAP kinase p38 [2]) | IC50 (MAP kinase p38 [3]) | Structure (SMILES)
29 nM | 47 nM | 67 nM | Cc1ccccc1C(=O)c1ccc(Nc2ccccc2N)cc1
574 nM | 467 nM | 580 nM | Cc1cccc(C(=O)c2ccc(Nc3ccccc3N)cc2)c1
5 nM | 20 nM | 28 nM | COc1ccccc1C(=O)c1ccc(Nc2ccccc2N)cc1Cl
101 nM | 44 nM | 70 nM | Cc1ccccc1C(=O)c1ccc(N(C)c2ccccc2N)cc1Cl
13 nM | 8 nM | 22 nM | Cc1ccccc1C(=O)c1ccc(Nc2ccccc2N)cc1C
139 nM | 214 nM | 437 nM | Nc1ccccc1Nc1ccc(C(=O)c2ccccc2)c(Cl)c1
12 nM | 14 nM | 26 nM | Cc1ccccc1Nc1ccc(C(=O)c2ccccc2C)c(Cl)c1
143 nM | 127 nM | 343 nM | Cc1cc(C(=O)c2ccccc2C)ccc1Nc1ccccc1N
1550 nM | > 10000 nM | > 5000 nM | C=C(c1ccccc1C)c1ccc(Nc2ccccc2N)cc1Cl
54 nM | 34 nM | 45 nM | Nc1ccccc1Nc1ccc(C(=O)c2ccccc2Br)cc1
